Experimental data: ChEMBL document CHEMBL4020708, “Studies of CDK 8/19 inhibitors: Discovery of novel and selective CDK8/19 dual inhibitors and elimination of their CYP3A4 time-dependent inhibition potential” (Bioorg Med Chem, 2017)
Converted amounts (≈) assume the structure as drawn. The source made the active and inactive calls. The rule behind the calls is not given here.

How the values were obtained:
[1] = biological target: T1, Cyclin-dependent kinase 8 (Homo sapiens, UniProt P49336); assay: Inhibition of CDK8 in human SW480 cells assessed as reduction in IFN-gamma induced STAT1 phosphorylation at Ser727 residues preincubated for 2 hrs followed by IFN-gamma addition measured after 1 hr by In-cell western assay; assay type: cell-based
In short: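 SW480 cells kept in L-15 with 10% FBS at 37 °C and plated at 6000 cells/well overnight. Compound applied 2 h, then 10 ng/mL IFN-γ for 1 h. Cells fixed, permeabilized and blocked, then probed overnight at 4 °C with anti-pSTAT1 Ser727. IRDye 800CW secondary plus DRAQ5 for DNA, Odyssey imaging.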

Mus musculus [2] = assay: Toxicity in C.B17/Icr-scid/scid Jcl mouse xenografted with human RPMI8226 cells assessed as change in body weight at 15 mg/kg, po bid after 2 weeks; assay type: organism-based; details: in vivo, 336 h
In short: (§1)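 Female C.B17/Icr-scid/scid Jcl mice, five weeks old, implanted sc in one flank with 1×10^7 RPMI-8226 cells in HBSS:Matrigel 1:1. When tumors reached about 80–140 mm³, dosed po b.i.d. at 15 or 30 mg/kg for 14 days. Caliper volume (0.5×length×width²) and body weight measured twice weekly. Tumor growth expressed as T/C vs vehicle. Mean ± se.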

RPMI-8226 [3] = assay: Antitumor activity against human RPMI8226 cells xenografted in C.B17/Icr-scid/scid Jcl mouse assessed as tumor growth at 15 mg/kg, po bid after 2 weeks relative to control; assay type: functional; in short: as §1
RPMI-8226 [4] = assay: Antitumor activity against human RPMI8226 cells xenografted in C.B17/Icr-scid/scid Jcl mouse assessed as tumor growth at 30 mg/kg, po bid after 2 weeks relative to control; assay type: functional; in short: as §1
RPMI-8226 [5] = assay: Antiproliferative activity against human RPMI8226 cells after 168 hrs by Celltiter-Glo luminescent assay; assay type: functional; details: RPMI-8226, 168 h
In short: (§2)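 Cells seeded at 5×10^2 per well. Compound added 24 h later at an appropriate concentration and incubated 168 h. Viability read by CellTiter-Glo luminescence after 20 min. Nuclear count by CyQuant Direct fluorescence after 1 h.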

Mus musculus [6] = assay: In vivo inhibition of STAT1 phosphorylation at Ser727 residues in C.B17/Icr-scid/scid Jcl mouse xenografted with human RPMI8226 cells at 15 to 30 mg/kg, po bid treated for 2 weeks measured over 2 to 8 hrs post dose by Western blot analysis; assay type: functional, organism-based
In short: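 Xenografted mice dosed po b.i.d. at 15 or 30 mg/kg for 2 weeks, sampled 2 h and 8 h post-dose on the final day. Samples lysed in Tris-SDS-glycerol buffer and boiled 95 °C for 5 min. 5 ug protein run on SDS-PAGE and blotted for STAT1 and phospho-STAT1 Ser727. HRP secondary with ECL detection.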

EOL1 = assay: Antiproliferative activity against human EOL-1 cells after 168 hrs by Celltiter-Glo luminescent assay; assay type: functional; details: EOL1, 168 h; in short: as §2
Mus musculus [7] = assay: Toxicity in C.B17/Icr-scid/scid Jcl mouse xenografted with human RPMI8226 cells assessed as change in body weight at 30 mg/kg, po bid after 2 weeks relative to control; assay type: organism-based; details: in vivo, 336 h; in short: as §1
[8] = MRT in mouse at 1 mg/kg, po administered as cassette dose measured up to 8 hrs by LC/MS/MS analysis; assay type: ADME, organism-based; details: in vivo
In short: (§3)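 Cassette dosing to non-fasted mice, 1 mg/kg po (0–8 h). Plasma obtained from blood by centrifugation, deproteinized with acetonitrile, centrifuged, and the supernatant analysed by LC/MS/MS.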

[9] = biological target: T1, Cyclin-dependent kinase 8; assay: Inhibition of CDK8 in human RPMI8226 cells assessed as reduction in STAT1 phosphorylation at Ser727 residues up to 30 nM after 1 day by Western blot method; assay type: cell-based
In short: (§4)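 Cell pellets were lysed in 62.5 mM Tris-Cl (pH 7.5), 1% SDS and 5% glycerol, then boiled at 95 °C for 5 min. 5 ug total protein was run on SDS-polyacrylamide gels, transferred and probed for total STAT1 and phospho-STAT1 Ser727. Detection used HRP-conjugated secondary antibodies and ECL plus chemiluminescence.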

Liver [10] = assay: Intrinsic clearance in human liver microsomes at 1 umol/L after 15 to 30 mins in presence of NADPH by LC/MS/MS analysis; assay type: ADME, microsome; details: 1 µM
In short: (§5)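 Human or mouse liver microsomes at 0.2 mg/mL protein in 50 mmol/L phosphate buffer pH 7.4 with 1 μmol/L compound. Reaction started with an NADPH-generating system and stopped at 15 and 30 min with acetonitrile. LC/MS/MS readout. Intrinsic clearance taken as initial metabolic velocity (slope of concentration-time) divided by compound concentration.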

[11] = AUC (0 to 8 hrs) in mouse at 1 mg/kg, po administered as cassette dose by LC/MS/MS analysis; assay type: ADME, organism-based; parameters: time < 8 hr, dose 1 mg/kg, route oral; details: in vivo; in short: as §3
[12] = Oral bioavailability in mouse at 1 mg/kg administered as cassette dose measured up to 8 hrs by LC/MS/MS analysis; assay type: ADME, organism-based; details: in vivo
In short: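 Bioavailability from mouse cassette dosing, 0.1 mg/kg iv and 1 mg/kg po, non-fasted animals. Plasma was deproteinized with acetonitrile and compound quantified by LC/MS/MS.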

[13] = Solubility of the compound at pH 6.8; assay type: physicochemical; details: buffer
In short: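 Compound added from DMSO solution to JP 2nd disintegration fluid (pH 6.8) and incubated. Precipitate removed by filtration, and filtrate concentration measured by plate reader or HPLC.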

[14] = biological target: T1, Cyclin-dependent kinase 8; assay: Inhibition of CDK8 in human EOL1 cells assessed as reduction in STAT1 phosphorylation at Ser727 residues up to 30 nM after 1 day by Western blot method; assay type: cell-based; in short: as §4
[15] = biological target: T1, Cyclin-dependent kinase 8; assay: Inhibition of CDK8 in human SW480 cells assessed as reduction in STAT1 phosphorylation at Ser727 residues up to 30 nM after 1 day by Western blot method; assay type: cell-based; in short: as §4
Liver [16] = assay: Intrinsic clearance in mouse liver microsomes at 1 umol/L after 15 to 30 mins in presence of NADPH by LC/MS/MS analysis; assay type: ADME, microsome; details: 1 µM; in short: as §5
[17] = Cmax in mouse at 1 mg/kg, po administered as cassette dose measured up to 8 hrs by LC/MS/MS analysis; assay type: ADME, organism-based; parameters: dose 1 mg/kg, route oral; details: in vivo; in short: as §3
CDK8/Cyclin C = CDK8/Cyclin C (Homo sapiens, UniProt P49336); assay: Inhibition of kinase tracer 236 binding to full length N terminal GST-tagged human CDK8 (1 to 464 end residues) /CycC ( 1 to 283 end residues) expressed in baculovirus expression system after 60 min by TR-FRET assay
In short: (§6)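 TR-FRET ligand displacement using 20 nM GST-CDK8/CycC or GST-CDK19/CycC, 20 nM Kinase Tracer 236 and Tb-anti-GST antibody. Buffer 25 mM HEPES, 10 mM MgCl₂, 2 mM DTT, 0.01% Tween-20. Incubated 60 min at rt.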

CYP3A4 = CYP3A4 (Homo sapiens, UniProt P08684); assay: Time-dependent inhibition of CYP3A4 in human liver microsomes assessed as reduction in testosterone to 6beta-hydroxytestosterone conversion by measuring remaining activity at 30 uM preincubated for 60 mins followed by testosterone addition measured after 20 mins in presence of NADPH by UPLC analysis relative to control; assay type: ADME; details: probe testosterone (6beta-hydroxylation), read-out: Activity
In short: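 Compound at 30 μM preincubated with human liver microsomes in phosphate buffer pH 7.4 at 37 °C for 0 or 60 min with an NADPH-generating system. Testosterone then added for 20 min, and 6β-hydroxytestosterone measured by UPLC. Activity expressed as % of DMSO control; % remaining taken after 60 min preincubation.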

[18] = Total clearance in mouse at 1 mg/kg, po administered as cassette dose measured up to 8 hrs by LC/MS/MS analysis; assay type: ADME, organism-based; details: in vivo
Plasma [19] = assay: Drug metabolism in mouse plasma assessed as formation of (E)-N-(4-((2-hydroxyethylamino)methyl)phenyl)-3-(4-(1-methyl-1H-pyrazol-4-yl)pyridin-3-yl)acrylamide at 1 mg/kg, po administered as cassette dose measured up to 8 hrs by LC/MS/MS analysis; assay type: ADME, organism-based; details: in vivo; in short: as §3
Plasma [20] = assay: Drug metabolism in mouse plasma assessed as formation of (E)-3-(4-(1H-pyrazol-4-yl)pyridin-3-yl)-N-(4-(morpholinomethyl)phenyl)acrylamide at 1 mg/kg, po administered as cassette dose measured up to 8 hrs by LC/MS/MS analysis; assay type: ADME, organism-based; details: in vivo; in short: as §3
Plasma [21] = assay: Drug metabolism in mouse plasma assessed as formation of (E)-4-(1-methyl-1H-pyrazol-4-yl)-3-(3-(4-(morpholinomethyl)phenylamino)-3-oxoprop-1-enyl)pyridine 1-oxide at 1 mg/kg, po administered as cassette dose measured up to 8 hrs by LC/MS/MS analysis; assay type: ADME, organism-based; details: in vivo; in short: as §3
Plasma [22] = assay: Drug metabolism in mouse plasma assessed as formation of (E)-3-(4-(1-methyl-1H-pyrazol-4-yl)pyridin-3-yl)-N-(4-((3-oxomorpholino)methyl)phenyl)acrylamide at 1 mg/kg, po administered as cassette dose measured up to 8 hrs by LC/MS/MS analysis; assay type: ADME, organism-based; details: in vivo; in short: as §3
[23] = biological target: Cyclin-C/Cyclin-dependent kinase 19 (Homo sapiens, UniProt Q9BWU1); assay: Inhibition of kinase tracer 236 binding to GST-tagged CDK19/CycC (unknown origin) after 60 min by TR-FRET assay; assay type: protein-complex assay; in short: as §6
Cyclin-C/Cyclin-dependent kinase 19, sequence (Q9BWU1 whole entry): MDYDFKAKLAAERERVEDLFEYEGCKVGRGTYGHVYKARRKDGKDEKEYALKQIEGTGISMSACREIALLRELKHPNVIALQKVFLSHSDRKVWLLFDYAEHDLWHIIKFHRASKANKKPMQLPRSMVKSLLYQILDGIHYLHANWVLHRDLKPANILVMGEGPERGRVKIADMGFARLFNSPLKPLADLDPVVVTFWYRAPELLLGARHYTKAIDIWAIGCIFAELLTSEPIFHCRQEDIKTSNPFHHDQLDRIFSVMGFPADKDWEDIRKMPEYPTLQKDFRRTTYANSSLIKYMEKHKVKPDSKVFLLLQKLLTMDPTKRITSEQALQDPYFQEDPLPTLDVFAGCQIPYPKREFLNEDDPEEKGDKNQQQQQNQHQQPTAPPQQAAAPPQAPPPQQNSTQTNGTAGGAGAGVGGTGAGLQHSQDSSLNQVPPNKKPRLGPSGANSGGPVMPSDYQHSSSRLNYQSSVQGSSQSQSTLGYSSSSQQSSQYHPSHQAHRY
Cyclin-C/Cyclin-dependent kinase 19, sequence (P24863 whole entry, further chain): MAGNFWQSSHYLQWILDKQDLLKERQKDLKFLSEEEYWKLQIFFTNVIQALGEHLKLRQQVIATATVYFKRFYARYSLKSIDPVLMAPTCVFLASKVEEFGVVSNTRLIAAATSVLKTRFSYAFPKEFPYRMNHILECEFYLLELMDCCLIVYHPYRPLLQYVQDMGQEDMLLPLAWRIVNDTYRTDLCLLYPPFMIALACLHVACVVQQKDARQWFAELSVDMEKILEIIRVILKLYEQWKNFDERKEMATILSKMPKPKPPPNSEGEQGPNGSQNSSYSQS

T1 sequence (P49336 whole entry): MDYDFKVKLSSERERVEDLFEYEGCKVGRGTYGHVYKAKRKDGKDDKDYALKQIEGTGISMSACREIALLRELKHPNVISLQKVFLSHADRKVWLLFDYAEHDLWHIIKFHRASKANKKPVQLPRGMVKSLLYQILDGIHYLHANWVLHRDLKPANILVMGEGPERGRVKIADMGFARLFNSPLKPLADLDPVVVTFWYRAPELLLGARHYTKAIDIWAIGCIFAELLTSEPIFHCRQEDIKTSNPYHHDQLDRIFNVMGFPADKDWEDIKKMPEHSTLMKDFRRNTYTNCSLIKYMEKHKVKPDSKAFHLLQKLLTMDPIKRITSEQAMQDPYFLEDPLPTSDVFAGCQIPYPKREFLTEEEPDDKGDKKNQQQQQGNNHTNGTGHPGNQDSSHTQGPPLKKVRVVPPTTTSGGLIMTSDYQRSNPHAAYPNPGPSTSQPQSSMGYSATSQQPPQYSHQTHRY
CYP3A4, sequence (P08684 whole entry): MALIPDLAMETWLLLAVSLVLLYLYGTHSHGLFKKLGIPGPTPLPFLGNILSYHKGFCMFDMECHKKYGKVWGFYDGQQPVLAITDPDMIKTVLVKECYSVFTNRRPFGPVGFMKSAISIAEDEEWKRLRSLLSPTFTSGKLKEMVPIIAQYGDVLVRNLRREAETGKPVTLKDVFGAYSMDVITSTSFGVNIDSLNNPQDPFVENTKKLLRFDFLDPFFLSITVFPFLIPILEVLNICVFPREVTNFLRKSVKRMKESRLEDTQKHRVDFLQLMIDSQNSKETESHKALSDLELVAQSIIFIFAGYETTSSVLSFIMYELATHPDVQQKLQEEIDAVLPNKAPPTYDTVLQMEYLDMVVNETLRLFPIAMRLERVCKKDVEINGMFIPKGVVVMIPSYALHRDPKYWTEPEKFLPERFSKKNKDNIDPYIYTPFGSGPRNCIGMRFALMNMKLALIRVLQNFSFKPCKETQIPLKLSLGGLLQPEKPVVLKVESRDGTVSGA
CDK8/Cyclin C, sequence (P49336 whole entry): as the sequence (P49336 whole entry) above
CDK8/Cyclin C, sequence (P24863 whole entry, further chain): as the sequence (P24863 whole entry, further chain) above

| SMILES | EC50 [1] | MRT [8] | microsomal intrinsic clearance (Liver [10]) | AUC(0-t) at 8 h [11] | bioavailability [12] | solubility [13] | intrinsic clearance (Liver [16]) | Cmax [17] | IC50 (CDK8/Cyclin C) | activity at 20 min, 30 µM (CYP3A4) | also measured |
| --- | --- | --- | --- | --- | --- | --- | --- | --- | --- | --- | --- |
| O=C(/C=C/c1cnccc1-c1cnn(C2CC2)c1)Nc1ccc(CN2CC(F)(F)C2)cc1 | 8.4 nM | 1.6 h | 15 µL/min/mg | 370 ng·h/mL | 22.5% | 30 µg/mL (≈ 68.9 µM) | 97 µL/min/mg | 321 ng/mL | 2.5 nM | 99% | Activity (Mus musculus [2]): Non-Toxic; T/C (RPMI-8226 [3]): 29%; T/C (RPMI-8226 [4]): -2%; GI50 (RPMI-8226 [5]): 21 nM; inhibition (Mus musculus [6]): Active; GI50 (EOL1): 6.5 nM; Activity (Mus musculus [7]): 12%; inhibition [9]: Active; inhibition [14]: Active; inhibition [15]: Active |
| Cn1cc(-c2ccncc2/C=C/C(=O)Nc2ccc(CN3CCOCC3)cc2)cn1 | 13 nM | 1.5 h | 22 µL/min/mg | 76.9 ng·h/mL | 21.9% | 68 µg/mL (≈ 169 µM) | 77 µL/min/mg | 47.5 ng/mL | 6.5 nM | 81% | CL/F [18]: 49.5 mL/min/kg; Drug metabolism (Plasma [19]): Metabolite_Detected; Drug metabolism (Plasma [20]): Metabolite_Detected; Drug metabolism (Plasma [21]): Metabolite_Detected; Drug metabolism (Plasma [22]): Metabolite_Detected; IC50 [23]: 15 nM |
